{"data": "Assay results of several laboratories", "target": "Tyrosine-protein kinase Yes (YES1, Homo sapiens, UniProt P07947)", "note": "Compare with care: the assays were run in different laboratories."}
{"Compound": "C[C@@H]1CCN(c2nccc(-c3cnn4ncccc34)n2)C1", "effect on": "binding", "tested at": "1 µM", "remaining binding": "100%"}
{"Compound": "O=C(c1ccc(Nc2ncc(Cl)c(-c3cc4ccccc4s3)n2)cc1)N1CCC(N2CCCC2)CC1", "effect on": "binding", "technique": "competition with immobilised ligand", "tested at": "1 µM", "remaining binding": "71%"}
{"Compound": "CN(C)c1nccc(-c2cnn3ncccc23)n1", "effect on": "binding", "tested at": "1 µM", "remaining binding": "78%"}
{"Compound": "O=C(NCC1CCOCC1)c1n[nH]cc1NC(=O)c1c(F)cccc1F", "effect on": "binding", "technique": "competition with immobilised ligand", "tested at": "1 µM", "remaining binding": "99%"}
{"Compound": "CN1CCN(c2ccc(Nc3nccc(-c4cccc([N+](=O)[O-])c4)n3)cc2C(F)(F)F)CC1", "effect on": "binding", "tested at": "10 µM", "remaining binding": "32%"}
{"Compound": "Cc1c(C(=O)O)cc(-c2ccc(C3CCNCC3)cc2)c2ccc(-c3ccc(C(F)(F)F)cc3)cc12", "effect on": "cell-free assay", "technique": "competition with immobilised ligand", "tested at": "1 µM", "remaining binding": "100%"}
{"Compound": "COc1cnc(Nc2cccc(S(N)(=O)=O)c2)nc1N1CCN(c2ccccc2)CC1", "effect on": "binding", "technique": "competition with immobilised ligand", "tested at": "1 µM", "remaining binding": "89%"}
{"Compound": "CC1CCCN1c1nccc(-c2cnn3ncccc23)n1 (stereo not shown)", "effect on": "binding", "tested at": "1 µM", "remaining binding": "89%"}
{"Compound": "CCN1CCN(Cc2ccc(C(=O)Nc3ccc(C)c(Oc4ccc5c(c4)CC(=O)N5)c3)cc2C(F)(F)F)CC1", "effect on": "binding", "technique": "competition with immobilised ligand", "tested at": "1 µM", "remaining binding": "98%"}
{"Compound": "O=C(N[C@H]1CCCCC/C=C\\C2C[C@@]2(C(=O)O)NC(=O)[C@@H]2C[C@@H](Oc3ccncc3)CN2C1=O)OC1CCCC1 (stereo partly shown)", "effect on": "binding", "technique": "competition with immobilised ligand", "tested at": "1 µM", "remaining binding": "100%"}
{"Compound": "O=C(NCCCN1CCOCC1)c1ccc(Nc2ncc(Cl)c(-c3ccc(Cl)s3)n2)cc1", "effect on": "binding", "technique": "competition with immobilised ligand", "tested at": "1 µM", "remaining binding": "76%"}
{"Compound": "CC(=O)Nc1c(C(C)=O)c(=O)n(C)c2nc(-c3ccc(Cl)cc3Cl)c(-c3ccc(Cl)cc3)cc12", "effect on": "cell-free assay", "technique": "competition with immobilised ligand", "tested at": "1 µM", "remaining binding": "100%"}
{"Compound": "Cc1cnc(Nc2ccc(C(=O)N3CCC(N4CCCC4)CC3)cc2)nc1-c1cc2ccccc2s1", "effect on": "binding", "technique": "competition with immobilised ligand", "tested at": "1 µM", "remaining binding": "43%"}
{"Compound": "CNC(=O)[C@@H]1CC[C@@H](n2c(-c3ccc4cnccc4c3)nc3ccc(C(=O)NCc4cccc(C(N)=O)c4)cc32)C1", "effect on": "binding", "technique": "competition with immobilised ligand", "tested at": "1 µM", "remaining binding": "100%"}
{"Compound": "N[C@H]1CCN(c2nccc(-c3cnn4ncccc34)n2)C1", "effect on": "binding", "tested at": "1 µM", "remaining binding": "91%"}
{"Compound": "CC(=O)C1=C(C)N(c2cccc(C(F)(F)F)c2)C(=O)N[C@@H]1c1ccc(C#N)nc1", "effect on": "cell-free assay", "technique": "competition with immobilised ligand", "tested at": "1 µM", "remaining binding": "81.1%"}
{"Compound": "FC(F)(F)Oc1cccc(-c2cnc3ccc(-c4ccncc4)nn23)c1", "effect on": "binding", "technique": "competition with immobilised ligand", "tested at": "5 µM", "remaining binding": "81%"}
{"Compound": "CSc1cccnc1N1CCN(Cc2nc3ccccc3[nH]2)CC1", "effect on": "cell-free assay", "technique": "competition with immobilised ligand", "tested at": "1 µM", "remaining binding": "100%"}
{"Compound": "CN(C)c1ncc(F)c(-c2cnn3ncccc23)n1", "effect on": "binding", "tested at": "1 µM", "remaining binding": "78%"}
{"Compound": "CN(C)c1ncnc(-c2ccc3nc(Nc4cc(CN5CCN(C(=O)CC(F)(F)F)CC5)ccn4)[nH]c3c2)c1Cl", "effect on": "cell-free assay", "technique": "competition with immobilised ligand", "tested at": "1 µM", "remaining binding": "76%"}
{"Compound": "Cc1ccc(-n2nc(C(C)(C)C)cc2NC(=O)Nc2ccc(-n3c(N)c(C(N)=O)c4nc5ccccc5nc43)cc2)cc1", "effect on": "cell-free assay", "technique": "competition with immobilised ligand", "tested at": "1 µM", "remaining binding": "9.6%"}
{"Compound": "CN([C@@H]1CCc2c(CC(=O)O)c3cc(S(C)(=O)=O)ccc3n2C1)S(=O)(=O)c1ccc(F)cc1", "effect on": "cell-free assay", "technique": "competition with immobilised ligand", "tested at": "1 µM", "remaining binding": "88%"}
{"Compound": "COc1ncc2cc3ccccc3nc2c1C#N", "effect on": "cell-free assay", "technique": "competition with immobilised ligand", "tested at": "5 µM", "remaining binding": "100%"}
{"Compound": "Cc1cnn2ncc(-c3ccnc(N(C)C)n3)c2c1", "effect on": "binding", "tested at": "1 µM", "remaining binding": "100%"}
{"Compound": "Cc1nc(C2CCN(C(=O)c3ccc(OC(F)(F)F)cc3N)CC2)c2ncc(N3CCN(C)CC3)cc2n1", "effect on": "cell-free assay", "technique": "competition with immobilised ligand", "tested at": "1 µM", "remaining binding": "100%"}
